Data reported in ChEMBL document CHEMBL5257120 (Bioorg Med Chem, 2023).
pIC50: −log10 of the molar value.

Experiments:
[1] = Hepatotoxicity in Swiss albino mouse assessed as alkaline phosphatase level at 50 mg/kg, po administered for 7 days (reference value: 260.10 +/- 26.76 U/L); assay type: toxicity, organism-based; settings: in vivo, 168 h, time 7 day
Summary of the method: (§1)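 Single acute oral dose (5, 50, 300 or 1000 mg/kg) given to Swiss albino mice, n = 6, with 7-day observation. At the end, haematological and serum biochemical parameters were measured. Compared with untreated controls; mean ± SE, ANOVA, p < 0.05.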

[2] = Toxicity in Swiss albino mouse assessed as WBC level at 300 mg/kg, po administered for 7 days (reference value: 5.29 +/- 0.51 10^3/mm3); assay type: organism-based; settings: in vivo, 168 h, time 7 day
[3] = Renal toxicity in Swiss albino mouse assessed as creatinine level at 50 mg/kg, po administered for 7 days (reference value: 0.76 +/- 0.06 mg/dl); assay type: organism-based; settings: in vivo, 168 h, time 7 day; summary of the method: as §1
[4] = Antiinflammatory activity in mouse peritoneal macrophage assessed as reduction in LPS-induced IL6 production at 10 ug/ml; assay type: functional; settings: dose 10 µg/ml
[5] = Toxicity in Swiss albino mouse assessed as change in body weight at 50 mg/kg, po administered for 7 days (reference value: 29.35 +/- 0.57 g); assay type: organism-based; settings: in vivo, 168 h, time 7 day
[6] = Antiinflammatory activity in mouse peritoneal macrophage assessed as reduction in LPS-induced TNFalpha production at 1 ug/ml; assay type: functional; settings: dose 1 µg/ml
[7] = Toxicity in Swiss albino mouse assessed as change in body weight at 300 mg/kg, po administered for 7 days (reference value: 29.35 +/- 0.57 g); assay type: organism-based; settings: in vivo, 168 h, time 7 day
[8] = Toxicity in Swiss albino mouse assessed as change in relative kidney weight at 5 to 1000 mg/kg, po administered for 7 days; assay type: organism-based; settings: in vivo, 168 h, dose 5-1000 mg/kg, time 7 day
[9] = Antiinflammatory activity in mouse peritoneal macrophage assessed as inhibition of LPS-induced IL6 production at 1 ug/ml relative to control; assay type: functional; parameters: scale not given: the % may be the effect or the level left; settings: dose 1 µg/ml
[10] = Hepatotoxicity in Swiss albino mouse assessed as serum protein level at 50 mg/kg, po administered for 7 days (reference value: 5.73 +/- 0.21 mg/ml); assay type: toxicity, organism-based; settings: in vivo, 168 h, time 7 day; summary of the method: as §1
[11] = Toxicity in Swiss albino mouse assessed as WBC level at 50 mg/kg, po administered for 7 days (reference value: 5.29 +/- 0.51 10^3/mm3); assay type: organism-based; settings: in vivo, 168 h, time 7 day
[12] = Toxicity in Swiss albino mouse assessed as triglyceride level at 1000 mg/kg, po administered for 7 days (reference value: 136.88 +/- 3.12 mg/dl); assay type: organism-based; settings: in vivo, 168 h, time 7 day
[13] = Toxicity in Swiss albino mouse assessed as triglyceride level at 50 mg/kg, po administered for 7 days (reference value: 136.88 +/- 3.12 mg/dl); assay type: organism-based; settings: in vivo, 168 h, time 7 day
[14] = Hepatotoxicity in Swiss albino mouse assessed as SGPT level at 1000 mg/kg, po administered for 7 days (reference value: 17.01 +/- 2.33 U/L); assay type: toxicity, organism-based; settings: in vivo, 168 h, time 7 day; summary of the method: as §1
[15] = Renal toxicity in Swiss albino mouse assessed as creatinine level at 300 mg/kg, po administered for 7 days (reference value: 0.76 +/- 0.06 mg/dl); assay type: organism-based; settings: in vivo, 168 h, time 7 day; summary of the method: as §1
[16] = Toxicity in Swiss albino mouse assessed as cholesterol level at 1000 mg/kg, po administered for 7 days (reference value: 140.17 +/- 3.76 mg/dl); assay type: organism-based; settings: in vivo, 168 h, time 7 day
[17] = Renal toxicity in Swiss albino mouse assessed as creatinine level at 5 mg/kg, po administered for 7 days (reference value: 0.76 +/- 0.06 mg/dl); assay type: organism-based; settings: in vivo, 168 h, time 7 day; summary of the method: as §1
[18] = Hepatotoxicity in Swiss albino mouse assessed as SGPT level at 300 mg/kg, po administered for 7 days (reference value: 17.01 +/- 2.33 U/L); assay type: toxicity, organism-based; settings: in vivo, 168 h, time 7 day; summary of the method: as §1
[19] = Toxicity in Swiss albino mouse assessed as RBC level at 50 mg/kg, po administered for 7 days (reference value: 7.13 +/- 0.40 million/mm3); assay type: organism-based, Erythrocyte; settings: in vivo, 168 h, time 7 day; summary of the method: as §1
[20] = Toxicity in Swiss albino mouse assessed as cholesterol level at 50 mg/kg, po administered for 7 days (reference value: 140.17 +/- 3.76 mg/dl); assay type: organism-based; settings: in vivo, 168 h, time 7 day
[21] = Hepatotoxicity in Swiss albino mouse assessed as SGPT level at 5 mg/kg, po administered for 7 days (reference value: 17.01 +/- 2.33 U/L); assay type: toxicity, organism-based; settings: in vivo, 168 h, time 7 day; summary of the method: as §1
[22] = Toxicity in Swiss albino mouse assessed as change in absolute liver weight at 5 to 1000 mg/kg, po administered for 7 days; assay type: organism-based; settings: in vivo, 168 h, dose 5-1000 mg/kg, time 7 day
[23] = Toxicity in Swiss albino mouse assessed as change in relative brain weight at 5 to 1000 mg/kg, po administered for 7 days; assay type: organism-based; settings: in vivo, 168 h, dose 5-1000 mg/kg, time 7 day
[24] = Toxicity in Swiss albino mouse assessed as change in relative liver weight at 5 to 1000 mg/kg, po administered for 7 days; assay type: organism-based; settings: in vivo, 168 h, dose 5-1000 mg/kg, time 7 day
[25] = Toxicity in Swiss albino mouse assessed as change in relative heart weight at 5 to 1000 mg/kg, po administered for 7 days; assay type: organism-based; settings: in vivo, 168 h, dose 5-1000 mg/kg, time 7 day
[26] = Toxicity in Swiss albino mouse assessed as RBC level at 5 mg/kg, po administered for 7 days (reference value: 7.13 +/- 0.40 million/mm3); assay type: organism-based, Erythrocyte; settings: in vivo, 168 h, time 7 day; summary of the method: as §1
[27] = Antiinflammatory activity in mouse peritoneal macrophage assessed as inhibition of LPS-induced IL6 production at 10 ug/ml relative to control; assay type: functional; parameters: scale not given: the % may be the effect or the level left; settings: dose 10 µg/ml
[28] = Hepatotoxicity in Swiss albino mouse assessed as albumin level at 300 mg/kg, po administered for 7 days (reference value: 4.12 +/- 0.17 g/dl); assay type: toxicity, organism-based; settings: in vivo, 168 h, time 7 day; summary of the method: as §1
[29] = Hepatotoxicity in Swiss albino mouse assessed as albumin level at 50 mg/kg, po administered for 7 days (reference value: 4.12 +/- 0.17 g/dl); assay type: toxicity, organism-based; settings: in vivo, 168 h, time 7 day; summary of the method: as §1
[30] = Antiinflammatory activity in mouse peritoneal macrophage assessed as reduction in LPS-induced IL6 production at 1 ug/ml; assay type: functional; settings: dose 1 µg/ml
[31] = Hepatotoxicity in Swiss albino mouse assessed as SGPT level at 50 mg/kg, po administered for 7 days (reference value: 17.01 +/- 2.33 U/L); assay type: toxicity, organism-based; settings: in vivo, 168 h, time 7 day; summary of the method: as §1
[32] = Toxicity in Swiss albino mouse assessed as WBC level at 5 mg/kg, po administered for 7 days (reference value: 5.29 +/- 0.51 10^3/mm3); assay type: organism-based; settings: in vivo, 168 h, time 7 day
[33] = Toxicity in Swiss albino mouse assessed as cholesterol level at 5 mg/kg, po administered for 7 days (reference value: 140.17 +/- 3.76 mg/dl); assay type: organism-based; settings: in vivo, 168 h, time 7 day
K562 = test: Cytotoxicity against human K562 cells incubated for 72 hrs by Sulphorhodamine assay; assay type: functional, cell-based; settings: K562, 72 h
[34] = Toxicity in Swiss albino mouse assessed as cholesterol level at 300 mg/kg, po administered for 7 days (reference value: 140.17 +/- 3.76 mg/dl); assay type: organism-based; settings: in vivo, 168 h, time 7 day
[35] = Toxicity in Swiss albino mouse assessed as behavioural changes at 5 to 1000 mg/kg, po administered for 7 days; assay type: organism-based; settings: in vivo, 168 h, dose 5-1000 mg/kg, time 7 day
[36] = Hepatotoxicity in Swiss albino mouse assessed as SGOT level at 5 mg/kg, po administered for 7 days (reference value: 31.51 +/- 6.31 U/L); assay type: toxicity, organism-based; settings: in vivo, 168 h, time 7 day; summary of the method: as §1
[37] = Cytotoxicity against african green monkey Vero cells incubated for 72 hrs by Sulphorhodamine assay; assay type: toxicity, cell-based; settings: African green monkey (Chlorocebus sabaeus)

For `COc1cc(C2/C(=C/c3ccc(/C=C/C(=O)NO)cc3)C(=O)c3cc(OC)c(OC)c(OC)c32)cc(OC)c1OC` (stereo not drawn), the Activity [1] was 281.72 U/L, the Activity [2] was 5.75 10^3/mm3 and the Activity [3] was 0.69 mg/dL. The Activity [4] was 2199.42 pg/mL, the Activity [5] was 28.18 g and the Activity [6] was 1019.21 pg/mL. The Activity [7] was 30.22 g, the Activity [8] was “Non-Toxic” and the Activity [9] was 13.14%. For the same compound, the Activity [10] was 5.64 mg/mL, the Activity [11] was 4.34 10^3/mm3 and the Activity [12] was 130.21 mg/dL. For the same compound, the Activity [13] was 129.78 mg/dL, the Activity [14] was 22.91 U/L and the Activity [15] was 0.64 mg/dL. It also gave an Activity [16] of 157.22 mg/dL, an Activity [17] of 0.58 mg/dL and an Activity [18] of 17.95 U/L. The Activity [19] was 8.82 million/mm3, the Activity [20] was 157.99 mg/dL and the Activity [21] was 16.79 U/L. For the same compound, the Activity [22] was “Non-Toxic”, the Activity [23] was “Non-Toxic” and the Activity [24] was “Non-Toxic”. For the same compound, the Activity [25] was “Non-Toxic”, the Activity [26] was 8.96 million/mm3 and the Activity [27] was 27.01%. The Activity [28] was 4.46 g/dL, the Activity [29] was 4.36 g/dL and the Activity [30] was 2617.2 pg/mL. The Activity [31] was 19.56 U/L, the Activity [32] was 5.01 10^3/mm3 and the Activity [33] was 162.42 mg/dL. The pIC50 (K562) was 5.49, the Activity [34] was 157.14 mg/dL and the Activity [35] was “Non-Toxic”. For the same compound, the Activity [36] was 28.87 U/L and the IC50 at 72 h [37] was 100 µM.
